Measured values gathered from unrelated publications.
Target: Calcium/calmodulin-dependent protein kinase type II subunit alpha (CAMK2A, Homo sapiens, UniProt Q9UQM7)

| Structure (SMILES) | observed | mode | method | tested at | measurement | value |
| --- | --- | --- | --- | --- | --- | --- |
| Cn1cc(-c2cc(F)cc(N3CCn4c(cc5c4CCCC5)C3=O)c2CO)cc(Nc2ccc(N3CCN(C4COC4)CC3)cn2)c1=O | enzyme activity | inhibitor | – | 0.1 µM | inhibition | 12% |
| N#CC1(c2ccccn2)CCN(Cc2cc(C(=O)O)c(=O)n3ccccc23)CC1 | cell-free assay | – | competition with immobilised ligand | 1 µM | remaining binding | 83% |
| Cc1ncc(C)n2nc(/C=C/c3nc(N4CCCC4)cc(N4CCOCC4)n3)nc12 | enzyme activity | inhibitor | – | 10 µM | inhibition | 6% |
| Cn1cc(-c2cccc(N3CCc4c(sc5c4CC(C)(C)C5)C3=O)c2CO)cc(Nc2ccncn2)c1=O | enzyme activity | inhibitor | – | 1 µM | inhibition | -7% |
| O=C(Nc1cccnn1)N1CCN([C@@H]2CCOc3cc(C(F)(F)F)ccc32)CC1 | cell-free assay | – | – | 20 µM | inhibition | 3% |
| COc1ncccc1-c1cnn2ccc(N3CCN(C(=O)OC(C)C)CC3)nc12 | binding | – | competition with immobilised ligand | 1 µM | remaining binding | 70% |
| Nc1ncc(-c2nc(N3CCOCC3)nc(N3CCOCC3)n2)c(C(F)F)n1 | binding | – | competition with immobilised ligand | 10 µM | remaining binding | 64% |
| O=c1[nH]c2ccccc2n1C1CCN(Cc2ccc(-c3[nH]c4cc5ncnc5cc4nc3-c3ccccc3)cc2)CC1 | cell-free assay | – | – | 0.5 µM | remaining signal | 109% |
| Cn1cncc1[C@](O)(COc1ccc(C#N)cc1-c1ccc(OC(F)(F)F)cc1)c1ccc(C#N)cc1 | cell-free assay | – | competition with immobilised ligand | 1 µM | remaining binding | 95% |
| Cc1nn(C)cc1-c1nc2c(N3CCN(Cc4ccc(Cl)cc4)CC3)c(Cl)cnc2[nH]1 | binding | – | competition with immobilised ligand | 1 µM | remaining binding | 95% |
